For assay [1], the system named is Myzus persicae. The assay can be described thus: Antifeedant effect against Myzus persicae assessed as inhibition index at 100 ug/cm2 relative to control. In kind it is functional. The arrangement: scale not given: the % may be the effect or the level left. The method, boiled down: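 Choice settling test on apterous adult M. persicae: 20 boxes of 10 aphids per treatment. Settling inhibition %SI = [1 − (%aphids on treated/%aphids on control surface)] × 100.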

In assay [2] the test system is Leptinotarsa decemlineata. Nature of the assay: Antifeedant effect against Leptinotarsa decemlineata assessed as feeding reduction at 10 ug/cm2. Format: functional, organism-based. In short, it runs like this: (§1)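 Choice test on leaf disks using adult L. decemlineata or newly emerged fifth-instar S. littoralis larvae. Five to 10 plates per treatment, three insects each. Uneaten leaf-disk area was measured by scanner. %FR = [1 − (treatment/control consumption)] × 100 per arena. Where FR exceeded 50%, EC50 was taken from linear regression of %FR on log dose.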

For assay [3], the system named is Spodoptera littoralis. The assay can be described thus: Antifeedant effect against Spodoptera littoralis L6 larvae assessed as relative consumption rate at 10 ug, po after 72 hrs. In kind it is functional. The method, boiled down:
(§2)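 Preweighed, newly emerged S. littoralis L6 larvae (20 per experiment) were orally cannulated with 10 µg in 2 µL DMSO; controls got solvent alone. Relative consumption and growth rates were calculated at 72 h on a dry-weight basis. Log-transformed weights were analysed by ANOVA with LSD tests.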

Assay [4] concerns Spodoptera littoralis. The assay can be described thus: Antifeedant effect against Spodoptera littoralis L6 larvae assessed as relative growth rate at 10 ug, po after 72 hrs. In kind it is functional. In short, it runs like this:
as §2

Assay [5] has as its system Leptinotarsa decemlineata. The assay can be described thus: Insecticidal activity against Leptinotarsa decemlineata assessed as mortality at 5 ug by hemolymph injection after 72 hrs. In kind it is functional. The method, boiled down: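 Adult L. decemlineata (20 beetles) were injected with 5 µg in DMSO through the metepimeron suture of the thorax. Beetles were kept on potato leaves. Symptoms and mortality were recorded up to 3 days, analysed by contingency tables and Abbott-corrected.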

Assay [6] deals with Myzus persicae. Nature of the assay: Insecticidal activity against Myzus persicae assessed as increase in mortality at 100 ug/cm2 observed daily for 4 days. In kind it is functional, organism-based. In short, it runs like this:
(§3)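 No-choice test: 20 boxes, each with five same-age apterous adult M. persicae (100 insects). Nymphs produced in the first 48 h were separated from adults and kept in similarly treated boxes. Both were observed daily for 4 days for mortality. Analysed by contingency tables and LSD test.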

Assay [7] deals with Myzus persicae. Nature of the assay: Insecticidal activity against Myzus persicae assessed as offspring production at 100 ug/cm2 observed daily for 4 days. Format: functional, organism-based. The method, boiled down:
as §3

Assay [8] deals with Myzus persicae. The assay can be described thus: Insecticidal activity against Myzus persicae assessed as offspring production at 50 ug/cm2 observed daily for 4 days. Format: functional, organism-based. The method, boiled down:
as §3

The test system of assay [9] is Spodoptera littoralis. Nature of the assay: Antifeedant effect against Spodoptera littoralis assessed as feeding reduction at 100 ug/cm2 relative to control. In kind it is functional. Also on record: scale not given: the % may be the effect or the level left. In short, it runs like this:
as §1

`C=C(C)[C@H]1Cc2c(ccc3c2O[C@@H]2COc4cc(OC)c(OC)cc4[C@@H]2C3=O)O1` [ROTENONE]: the Activity was <40% in assay [1]; “Toxic” in assay [2]; 20.88 mg in assay [3]; 3.47 mg in [4]; 100% in assay [5]; “Non-toxic” in assay [6]. The Activity result in assay [7] is “Toxic”; in assay [8] it was “Toxic”; in assay [9], >40%.

For the origin of these results see ChEMBL document CHEMBL1142626, “Insecticidal and mutagenic evaluation of two annonaceous acetogenins” (J Nat Prod, 2000).
